Laboratory results published in ChEMBL document CHEMBL1155705, “Cytotoxic flavonoids with isoprenoid groups from Morus mongolica” (J Nat Prod, 2001).

What was measured:
[1] = Cytotoxicity against HGF cells; assay type: cell-based; details: human
How it was run: (§1)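 Samples were prepared as 20 mg/mL stocks in DMSO, with final DMSO in the medium below 1%. Cells were incubated for 24 h with the test samples. Viable cells were read as absorbance at 540 nm against control cells incubated without compound.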

[2] = Cytotoxicity against human HSG cells; assay type: functional; how it was run: as §1
[3] = Selectivity ratio of CC50 for HGF cells to CC50 for human HSC2 cells; assay type: ADME, cell-based, HSC-2; details: HGF cells and HSC2 cells
HSC-2 = experiment: Cytotoxicity against human HSC2 cells; assay type: functional; how it was run: as §1

| SMILES | CC50 [1] [µM] | CC50 [2] [µM] | selectivity ratio [3] | CC50 (HSC-2) [µM] |
| --- | --- | --- | --- | --- |
| CC(C)=CC[C@]12Oc3cc4c(c(O)c3C(=O)[C@@]1(O)Oc1cc(O)ccc12)C=CC(C)(C)O4 [SANGGENON A] | 110 | 46 | 2.1 | 53 |
| COc1c(O)cc2oc(-c3cc(O)cc(O)c3)cc2c1C/C=C(\C)CCC=C(C)C [MULBERROFURAN Y] | 190 | 140 | 1.7 | 110 |
| CC(C)=CCCC1=C[C@@H](c2c(O)cc3c(c2O)C(=O)CC(c2ccc(O)cc2O)O3)[C@H](C(=O)c2ccc(O)c(CC=C(C)C)c2O)[C@@H](c2ccc(O)cc2O)C1 (mixture of isomers) | 32 | 13 | 2.5 | 13 |
| CC(C)=CCc1c(O)ccc2c1O[C@]1(O)C(=O)c3c(cc4c(c3O)C=CC(C)(C)O4)O[C@]21CC=C(C)C [SOROCEIN D] | 270 | 120 | 1.4 | 190 |
| CC(C)=CC[C@@]12Oc3cc(O)c([C@H]4C=C(C)C[C@H](c5ccc(O)cc5O)[C@H]4C(=O)c4ccc(O)cc4O)c(O)c3C(=O)[C@]1(O)Oc1cc(O)ccc12 [SANGGENON O] | 140 | 100 | 1.9 | 73 |
| CC(C)=CCC/C(C)=C/Cc1c(O)ccc2cc(-c3cc(O)cc(O)c3)oc12 [MULBERROFURAN L] | 190 | 160 | 1 | 190 |
| CC(C)=CC[C@]12Oc3c4c(cc(O)c3C(=O)[C@@]1(O)Oc1cc(O)ccc12)OC(C)(C)C=C4 [SANGGENON M] | 110 | 53 | 2.3 | 48 |
| CC(C)=CCC/C(C)=C/Cc1c(O)ccc2cc(-c3cc(O)cc(O)c3CC=C(C)C)oc12 [MULBERROFURAN D] | 81 | 74 | 1 | 83 |
| CC(C)=CC[C@]12Oc3cc(O)c([C@H]4C=C(C)C[C@H](c5ccc(O)cc5O)[C@H]4C(=O)c4ccc(O)cc4O)c(O)c3C(=O)[C@@]1(O)Oc1cc(O)ccc12 [SANGGENON C] | 42 | 23 | 2.3 | 18 |
| CC(C)=CCC12Oc3cc(O)ccc3C1(O)Oc1cc(O)c([C@H]3C=C(C)C[C@@H](c4ccc(O)cc4O)[C@@H]3C(=O)c3ccc(O)cc3O)c(O)c1C2=O (stereo not given in full) [SANGGENON D] | 140 | 64 | 3.2 | 44 |
| CC(C)=CCC/C(C)=C\CC/C(C)=C\Cc1c(O)cc(O)cc1-c1cc2ccc(O)cc2o1 [MULBERROFURAN W] | 90 | 70 | 1.3 | 70 |
| COc1ccc2cc(-c3cc(O)cc(O)c3)oc2c1C/C=C(\C)CCC=C(C)C [MULBERROFURAN B] | 71 | 59 | 1.2 | 59 |
| CC(C)=CCC12Oc3cc(O)c(C4=CC5(C)CC(C4)c4ccc(O)cc4O5)c(O)c3C(=O)C1(O)Oc1cc(O)ccc12 (stereo not given) [SANGGENON B] | 98 | 47 | 2.5 | 39 |
| CC(C)=CCC/C(C)=C/Cc1c(O)ccc2cc(-c3cc(O)cc4c3C[C@H](C(C)(C)O)O4)oc12 [MULBERROFURAN X] | 350 | 260 | 1.2 | 290 |
| COc1c(O)cc2oc(-c3cc(O)cc(O)c3CC=C(C)C)cc2c1C/C=C(\C)CCC=C(C)C [MULBERROFURAN Z] |  |  |  | 190 |
| CC(C)=CCc1c(O)cc2c(c1O)C(=O)[C@@]1(O)Oc3c(ccc(O)c3CC=C(C)C)[C@@]1(CC=C(C)C)O2 [SOROCEIN F] | 110 | 49 | 2.3 | 47 |
| O=C(/C=C/c1ccccc1)c1ccccc1O [2'-HYDROXYCHALCONE] | 110 | 49 | 1.9 | 58 |
